These results are taken from ChEMBL document CHEMBL1125849, “Synthesis of the 2-amino-4-phosphonobutanoic acid analogues (E)- and (Z)-2-amino-2,3-methano-4-phosphonobutanoic acid and their evaluation as inhibitors of hippocampal excitatory neurotransmission” (J Med Chem, 1991).

Holding throughout (type): functional
A short description of assay [1]: Ratio is IC50 vales of medial perforant path (MPP) to that of lateral perforant path (LPP). A digest of the protocol:
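Ratio of MPP to LPP IC50 values from rat hippocampal slice field-potential recordings. Dentate molecular layer recorded, middle third (MPP) and outer third (LPP), at 34 °C. Concentration doubled every 4 min. Each IC50 is a weighted mean taken from fractional-response versus log-concentration curves.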

The species entered for assay [2] is Rattus norvegicus. In words: Inhibitory activity against Hippocampal Excitatory Neurotransmission using medial perforant path (MPP) in rat hippocamapl slice Tested as racemic mixtures. The method, boiled down:
(§1)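 Rat transverse hippocampal slices (450 μm) from urethane-anesthetized animals, held in oxygenated bicarbonate medium, pH 7.4. Recording in a microperfusion chamber at 34 °C. Field potentials in the dentate molecular layer: outer third for LPP, middle third for MPP. Placement checked with L-AP4. Drug started at threshold and doubled every 4 min. IC50 taken from fractional response versus log concentration, as a weighted mean.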

Assay [3] is filed under the species Rattus norvegicus. In words: Inhibitory activity against Hippocampal Excitatory Neurotransmission using lateral perforant path (LPP)in rat hippocamapl slice Tested as racemic mixtures. The method, boiled down:
as §1

Where [4] appears, read: Rattus norvegicus, Perforant path.

Structures are written as SMILES. pIC50: −log10 of the molar value.

Regarding `N[C@]1(C(=O)O)CC[C@H](P(=O)(O)O)C1`, the Ratio in assay [1] is on record as 31. The values for the pIC50 in the assay filed under Rattus norvegicus [2] (setting [4]) and in the assay filed under Rattus norvegicus [3] (setting [4]) were 2.73 and 3.89, respectively.

Consider `NC1(C(=O)O)CC1CP(=O)(O)O` (stereo in doubt; 5), for which the Ratio in assay [1] is given as 88. The values for the negative-log IC50 (pIC50) in the assay listed under Rattus norvegicus [2] and in the assay filed under Rattus norvegicus [3] were 2.80 and 4.74, respectively.

Turning to `N[C@]1(C(=O)O)CC[C@@H](P(=O)(O)O)C1`, the Ratio in assay [1] is recorded as 2.5. The values for the pIC50 in the assay filed under Rattus norvegicus [2] (setting [4]) and in the assay filed under Rattus norvegicus [3] (setting [4]) were 2.62 and 3.02, respectively.

Take `NC1(C(=O)O)CC1CP(=O)(O)O` (stereo in doubt; 6): the Ratio in assay [1] was 4.8. The pIC50 in the assay filed under Rattus norvegicus [2] is 4.09; in the assay filed under Rattus norvegicus [3] (setting [4]) it was 4.77.

Take `N[C@@H](CCP(=O)(O)O)C(=O)O`: in assay [1], the Ratio came to 18.
